Key:
[1] = Cmax in BALB/cAnNCrlCrlj mouse epithelial lining fluid at 0.5 umol/kg administered intranasally; type: ADME, tissue-based; parameters: dose 0.5 umol/kg, route nasal; conditions: inhaled or intranasal
Summary of the method: (§1)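 Female BALB/c mice (7 weeks old) received a single intranasal dose of 0.5 μmol/kg at 2.5 ml/kg, with N=3–4 per time point up to 24 h. Plasma, BAL fluid (3 × 1 ml PBS pH 7.4) and lung homogenate were taken, and AEBSF was added to a final 5 mM. LO and laninamivir were measured by LC-MS/MS. ELF levels were corrected using the urea ratio between plasma and BAL. Non-compartmental analysis on mean concentrations gave Cmax/Tmax by observation, t1/2 from ≥3 terminal log points, and AUClast by the trapezoidal method.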

[2] = Cmax in BALB/cAnNCrlCrlj mouse epithelial lining fluid treated with laninamivir octanoate at 0.5 umol/kg administered intranasally; type: ADME; parameters: dose 0.5 umol/kg, route nasal; conditions: inhaled or intranasal; summary of the method: as §1
Lung [3] = assay: Cmax in BALB/cAnNCrlCrlj mouse lung at 0.5 umol/kg administered intranasally; type: ADME; parameters: dose 0.5 umol/kg, route nasal; conditions: in vivo, inhaled_or_intranasal; summary of the method: as §1
Lung [4] = assay: Cmax in BALB/cAnNCrlCrlj mouse lung treated with laninamivir octanoate at 0.5 umol/kg administered intranasally; type: ADME; parameters: dose 0.5 umol/kg, route nasal; conditions: in vivo, inhaled_or_intranasal; summary of the method: as §1
[5] = Elimination half life in BALB/cAnNCrlCrlj mouse epithelial lining fluid treated with laninamivir octanoate at 0.5 umol/kg administered intranasally; type: ADME; conditions: inhaled or intranasal, read-out: beta t1/2 (converted); summary of the method: as §1
[6] = Cmax in BALB/cAnNCrlCrlj mouse plasma at 0.5 umol/kg administered intranasally; type: ADME, cell-free; parameters: dose 0.5 umol/kg, route nasal; conditions: inhaled or intranasal; summary of the method: as §1
[7] = Cmax in BALB/cAnNCrlCrlj mouse plasma treated with laninamivir octanoate at 0.5 umol/kg administered intranasally; type: ADME, cell-free; parameters: dose 0.5 umol/kg, route nasal; conditions: inhaled or intranasal; summary of the method: as §1
[8] = Tmax in BALB/cAnNCrlCrlj mouse epithelial lining fluid at 0.5 umol/kg administered intranasally; type: ADME, tissue-based; conditions: inhaled or intranasal; summary of the method: as §1
[9] = Tmax in BALB/cAnNCrlCrlj mouse epithelial lining fluid treated with laninamivir octanoate at 0.5 umol/kg administered intranasally; type: ADME, tissue-based; conditions: inhaled or intranasal; summary of the method: as §1
[10] = Tmax in BALB/cAnNCrlCrlj mouse lung at 0.5 umol/kg administered intranasally; type: ADME; conditions: inhaled or intranasal; summary of the method: as §1
[11] = Tmax in BALB/cAnNCrlCrlj mouse lung treated with laninamivir octanoate at 0.5 umol/kg administered intranasally; type: ADME; conditions: inhaled or intranasal; summary of the method: as §1
[12] = Tmax in BALB/cAnNCrlCrlj mouse plasma at 0.5 umol/kg administered intranasally; type: ADME, cell-free; conditions: inhaled or intranasal; summary of the method: as §1
[13] = Tmax in BALB/cAnNCrlCrlj mouse plasma treated with laninamivir octanoate at 0.5 umol/kg administered intranasally; type: ADME, cell-free; conditions: inhaled or intranasal; summary of the method: as §1
[14] = Elimination half life in BALB/cAnNCrlCrlj mouse epithelial lining fluid at 0.5 umol/kg administered intranasally; type: ADME, tissue-based; conditions: BALB/cAnNCrlCrlj, epithelial lining fluid, inhaled or intranasal, 0.5 umol/kg, read-out: beta t1/2 (converted); summary of the method: as §1
[15] = Elimination half life in BALB/cAnNCrlCrlj mouse lung at 0.5 umol/kg administered intranasally; type: ADME, tissue-based; conditions: BALB/cAnNCrlCrlj, lung, inhaled or intranasal, 0.5 umol/kg, read-out: beta t1/2 (converted); summary of the method: as §1
[16] = Elimination half life in BALB/cAnNCrlCrlj mouse lung treated with laninamivir octanoate at 0.5 umol/kg administered intranasally; type: ADME, tissue-based; conditions: inhaled or intranasal, read-out: beta t1/2 (converted); summary of the method: as §1
[17] = Elimination half life in BALB/cAnNCrlCrlj mouse plasma treated with laninamivir octanoate at 0.5 umol/kg administered intranasally; type: ADME, cell-free; conditions: inhaled or intranasal, read-out: beta t1/2 (converted); summary of the method: as §1
[18] = AUClast in BALB/cAnNCrlCrlj mouse epithelial lining fluid at 0.5 umol/kg administered intranasally; type: ADME, tissue-based; parameters: dose 0.5 umol/kg, route nasal, time 0 - last; conditions: inhaled or intranasal; summary of the method: as §1
[19] = AUClast in BALB/cAnNCrlCrlj mouse epithelial lining fluid treated with laninamivir octanoate at 0.5 umol/kg administered intranasally; type: ADME, tissue-based; parameters: dose 0.5 umol/kg, time 0 - last, route nasal; conditions: inhaled or intranasal; summary of the method: as §1
Lung [20] = assay: AUClast in BALB/cAnNCrlCrlj mouse lung at 0.5 umol/kg administered intranasally; type: ADME; conditions: in vivo, inhaled_or_intranasal; summary of the method: as §1
Lung [21] = assay: AUClast in BALB/cAnNCrlCrlj mouse lung treated with laninamivir octanoate at 0.5 umol/kg administered intranasally; type: ADME; conditions: in vivo, inhaled_or_intranasal; summary of the method: as §1
[22] = AUClast in BALB/cAnNCrlCrlj mouse plasma at 0.5 umol/kg administered intranasally; type: ADME, cell-free; parameters: dose 0.5 umol/kg, time 0 - last, route nasal; conditions: inhaled or intranasal; summary of the method: as §1
[23] = AUClast in BALB/cAnNCrlCrlj mouse plasma treated with laninamivir octanoate at 0.5 umol/kg administered intranasally; type: ADME, cell-free; parameters: dose 0.5 umol/kg, time 0 - last, route nasal; conditions: inhaled or intranasal; summary of the method: as §1
[24] = Drug uptake in BALB/cAnNCrlCrlj mouse epithelial lining fluid at 0.5 umol/kg administered intranasally measured at 4 hrs by LC-MS/MS analysis; type: ADME, tissue-based; conditions: inhaled or intranasal, read-out: Drug uptake
Summary of the method: (§2)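 Female BALB/c mice were dosed intranasally at 0.5 μmol/kg (2.5 ml/kg), N=3–4 per time point. At each sampling time, blood was taken by cardiac puncture, BAL was done with 3 × 1 ml PBS, and lungs were homogenized in 50% acetonitrile. LO and laninamivir were quantified by LC-MS/MS, calibrated over 1–100 ng/ml and 0.5–100 ng/ml respectively. ELF concentration was calculated as CBAL × (urea in plasma / urea in BAL).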

[25] = Drug uptake in BALB/cAnNCrlCrlj mouse epithelial lining fluid treated with laninamivir octanoate at 0.5 umol/kg administered intranasally measured at 4 hrs by LC-MS/MS analysis; type: ADME; conditions: inhaled or intranasal, read-out: Drug uptake; summary of the method: as §2
Plasma = assay: Drug uptake in BALB/cAnNCrlCrlj mouse plasma at 0.5 umol/kg administered intranasally measured after 8 hrs by LC-MS/MS analysis; type: ADME, cell-free; conditions: inhaled_or_intranasal; summary of the method: as §2
[26] = Drug level in primary cultured BALB/c mouse airway epithelial cells treated with laninamivir octanoate at 50 uM measured up 60 to 90 mins by LC-MS/MS analysis; type: ADME, cell-based; conditions: epithelial cell
Summary of the method: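 Primary airway epithelial cells from BALB/c mice were obtained by collagenase digestion and negative immunomagnetic selection, then grown to confluence on collagen I. Cells were pre-incubated 30 min in serum-free F-12K. For the time course they were exposed to 50 μM LO for up to 120 min; for concentration dependence, to 10–1000 μM LO for 60 min, at 37°C. After ice-cold PBS washes and Triton lysis, intracellular LO and laninamivir were measured by LC-MS/MS and normalized to Lowry protein, in triplicate.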

[27] = Drug level in primary cultured BALB/c mouse airway epithelial cells treated with laninamivir octanoate at 50 uM measured at 24 hrs by LC-MS/MS analysis; type: ADME, cell-based; conditions: epithelial cell
Summary of the method: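 Confluent primary BALB/c airway epithelial cells were loaded with 50 μM LO for 60 min and then washed. They were then incubated in drug-free medium at 37°C for up to 24 h, with the medium fully replaced at each sampling point. Cells were washed with ice-cold PBS and lysed. LO and laninamivir in medium and cells were measured by LC-MS/MS and normalized to Lowry protein, in triplicate. Release and hydrolysis rate constants were obtained by first-order compartmental modelling.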

[28] = Lipophilicity, log D of the compound at pH 7.4; type: physicochemical; conditions: buffer
[29] = Drug uptake in BALB/cAnNCrlCrlj mouse epithelial lining fluid treated with laninamivir octanoate at 0.5 umol/kg administered intranasally measured at 24 hrs by LC-MS/MS analysis; type: ADME, tissue-based; conditions: inhaled or intranasal, read-out: Drug uptake; summary of the method: as §2
[30] = Tmax in human treated with laninamivir octanoate at 40 mg administered intranasally; type: ADME, organism-based; conditions: in vivo, inhaled or intranasal
[31] = Elimination half life in human treated with laninamivir octanoate administered intranasally; type: ADME, organism-based; conditions: in vivo, inhaled or intranasal, read-out: beta t1/2 (converted)
Lung [32] = assay: Drug uptake in BALB/cAnNCrlCrlj mouse lung at 0.5 umol/kg administered intranasally measured at 24 hrs by LC-MS/MS analysis; type: ADME, tissue-based; conditions: in vivo, inhaled_or_intranasal; summary of the method: as §2
Lung [33] = assay: Drug concentration in BALB/cAnNCrlCrlj mouse lung treated with laninamivir octanoate at 0.5 umol/kg administered intranasally measured at 24 hrs; conditions: in vivo, inhaled_or_intranasal

CO[C@@H]([C@@H]1OC(C(=O)O)=C[C@H](NC(=N)N)[C@H]1NC(C)=O)[C@H](O)CO [LANINAMIVIR]
Cmax [1]: 19900 nM
Cmax [2]: 1520 nM
Cmax (Lung [3]): 1020 pmol/g
Cmax (Lung [4]): 4350 pmol/g
half-life [5]: 25.1 h
Cmax [6]: 478 nM
Cmax [7]: 181 nM
Tmax [8]: 1.98 min
Tmax [9]: 1 h
Tmax [10]: 0.25 h
Tmax [11]: 6 h
Tmax [12]: 0.5 h
Tmax [13]: 1 h
half-life [14]: 25.4 h
half-life [15]: 25 h
half-life [16]: 30.9 h
half-life [17]: 13.1 h
AUC(0-t) [18]: 19.6 µM·h
AUC(0-t) [19]: 26.5 µM·h
AUClast (Lung [20]): 9890 pmol·h/g
AUClast (Lung [21]): 75800 pmol·h/g
AUC(0-t) [22]: 0.782 µM·h
AUC(0-t) [23]: 0.445 µM·h
concentration at 4 h [24]: 51.3 nM
concentration at 4 h [25]: 1150 nM
Drug uptake (Plasma): Not Active
Drug metabolism [26]: metabolite_detected
Drug metabolism [27]: metabolite_detected
logD [28]: -2.18
concentration at 24 h [29]: 842 nM
Tmax [30]: 4 h
half-life [31]: 72 h
Drug uptake (Lung [32]): 282 pmol/g
concentration at 24 h (Lung [33]): 2680 pmol/g

Reference: ChEMBL document CHEMBL3526090, “Pharmacokinetic mechanism involved in the prolonged high retention of laninamivir in mouse respiratory tissues after intranasal administration of its prodrug laninamivir octanoate” (Drug Metab Dispos, 2013)
